{
  "source": "ChEMBL document CHEMBL4689842",
  "about": "“EUbOPEN Chemogenomics Library wave 1” (2021)",
  "system": "Fibroblast",
  "test": "Multiplex assay against human fibroblast",
  "format": "toxicity, cell-based",
  "settings": "10 µM, compound concentration 10 uM",
  "in_short": "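On a CQ1 microscope at 37°C and 5% CO2, live cells were imaged after compound addition. They had been stained at seeding with Hoechst33342, BioTracker Green Microtubule Cytoskeleton Dye, MitoTracker Red and Annexin V Alexa Fluor 680. CellPathfinder machine-learning gating assigned cells to Hoechst high-intensity objects or normal cells, normal cells to healthy, pyknosed or fragmented nuclei, and pyknosed cells to mitotic or apoptotic. Tubulin, mitochondrial-mass and membrane-permeability phenotypes are per cents of healthy-nucleus cells.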",
  "note": "Values joined by “and” are separate entries in the source; they are usually repeats but may differ in a detail not shown here. Identical values can stand only once.",
  "data": [
    {"smiles": "CCN(CC)S(=O)(=O)Nc1cccc(-c2ccc3c(NC(=O)C4CC4)n[nH]c3c2)c1", "values": [
      {"measurement": "Population Apoptotic (%)", "setting": "12 h, replicate 1", "result": 81, "unit": "%"},
      {"measurement": "Population Fragmented Nuclei (%)", "setting": "12 h, replicate 1", "result": "23% and 19%"},
      {"measurement": "Population Healthy Nuclei (%)", "setting": "12 h, replicate 1", "result": "64% and 56%"},
      {"measurement": "Population Hoechst High Intensity Objects (%)", "setting": "12 h, replicate 1", "result": "13% and 11%"},
      {"measurement": "Population Membrane Permeable-Phenotype (%)", "setting": "12 h, replicate 1", "result": "9% and 5%"},
      {"measurement": "Population Mitochondria Different-Phenotype (%)", "setting": "12 h, replicate 1", "result": "2% and 6%"},
      {"measurement": "Population Mitotic Cells (%)", "setting": "12 h, replicate 1", "result": 18, "unit": "%"},
      {"measurement": "Population Normal (%)", "setting": "12 h, replicate 1", "result": "86% and 88%"},
      {"measurement": "Population Pyknosed Nuclei (%)", "setting": "12 h, replicate 1", "result": "11% and 23%"},
      {"measurement": "Population Tubulin-Different-Phenotype (%)", "setting": "12 h, replicate 1", "result": "5% and 7%"},
      {"measurement": "Total Cell Count", "setting": "12 h, replicate 1", "result": "220 and 309"},
      {"measurement": "Population Apoptotic (%)", "setting": "12 h, replicate 2", "result": "66% and 40%"},
      {"measurement": "Population Fragmented Nuclei (%)", "setting": "12 h, replicate 2", "result": "72% and 55%"},
      {"measurement": "Population Healthy Nuclei (%)", "setting": "12 h, replicate 2", "result": "17% and 34%"},
      {"measurement": "Population Hoechst High Intensity Objects (%)", "setting": "12 h, replicate 2", "result": "48% and 35%"},
      {"measurement": "Population Membrane Permeable-Phenotype (%)", "setting": "12 h, replicate 2", "result": "20% and 11%"},
      {"measurement": "Population Mitotic Cells (%)", "setting": "12 h, replicate 2", "result": "33% and 60%"},
      {"measurement": "Population Normal (%)", "setting": "12 h, replicate 2", "result": "51% and 65%"},
      {"measurement": "Population Pyknosed Nuclei (%)", "setting": "12 h, replicate 2", "result": "10% and 9%"},
      {"measurement": "Population Tubulin-Different-Phenotype (%)", "setting": "12 h, replicate 2", "result": "20% and 11%"},
      {"measurement": "Total Cell Count", "setting": "12 h, replicate 2", "result": "56 and 80"},
      {"measurement": "Population Apoptotic (%)", "setting": "24 h, replicate 1", "result": "77% and 62%"},
      {"measurement": "Population Fragmented Nuclei (%)", "setting": "24 h, replicate 1", "result": "22% and 19%"},
      {"measurement": "Population Healthy Nuclei (%)", "setting": "24 h, replicate 1", "result": "66% and 62%"},
      {"measurement": "Population Hoechst High Intensity Objects (%)", "setting": "24 h, replicate 1", "result": "13% and 11%"},
      {"measurement": "Population Membrane Permeable-Phenotype (%)", "setting": "24 h, replicate 1", "result": "6% and 4%"},
      {"measurement": "Population Mitochondria Different-Phenotype (%)", "setting": "24 h, replicate 1", "result": "0% and 8%"},
      {"measurement": "Population Mitotic Cells (%)", "setting": "24 h, replicate 1", "result": "22% and 38%"},
      {"measurement": "Population Normal (%)", "setting": "24 h, replicate 1", "result": "86% and 88%"},
      {"measurement": "Population Pyknosed Nuclei (%)", "setting": "24 h, replicate 1", "result": "10% and 18%"},
      {"measurement": "Population Tubulin-Different-Phenotype (%)", "setting": "24 h, replicate 1", "result": "0% and 11%"},
      {"measurement": "Total Cell Count", "setting": "24 h, replicate 1", "result": "238 and 311"},
      {"measurement": "Population Fragmented Nuclei (%)", "setting": "24 h, replicate 2", "result": "51% and 63%"},
      {"measurement": "Population Healthy Nuclei (%)", "setting": "24 h, replicate 2", "result": "35% and 23%"},
      {"measurement": "Population Hoechst High Intensity Objects (%)", "setting": "24 h, replicate 2", "result": "31% and 42%"},
      {"measurement": "Population Membrane Permeable-Phenotype (%)", "setting": "24 h, replicate 2", "result": "10% and 28%"},
      {"measurement": "Population Normal (%)", "setting": "24 h, replicate 2", "result": "68% and 57%"},
      {"measurement": "Population Pyknosed Nuclei (%)", "setting": "24 h, replicate 2", "result": "12% and 13%"},
      {"measurement": "Total Cell Count", "setting": "24 h, replicate 2", "result": "79 and 52"}
    ]}
  ]
}
